What is called inhibition is the drop in the measured response relative to a control, in per cent. As a reminder, the IC50 is the concentration that inhibits the measured activity by half. Low values mean higher potency, high ones lower potency. Usually AUC(0-inf) stands for total exposure, with the tail of the curve extrapolated. Usually Cmax stands for the maximum level reached in the sampled fluid or tissue. Usually half-life stands for the time needed for the level to fall by half in the phase considered. Lower therefore signals rapid decline. By inhibition in vivo is commonly meant the relative decrease from the control value, in per cent.

Results on eight compounds are retold here after ChEMBL document CHEMBL1139354, “New derivatives of farnesylthiosalicylic acid (salirasib) for cancer treatment: farnesylthiosalicylamide inhibits tumor growth in nude mice models” (J Med Chem, 2009).

Active and inactive are the calls of the source.

For series [1], the system named is PANC-1. Description: Effect on Ras signaling in human PANC1 cells assessed as inhibition of KRas-GTP level at 50 uM after 24 hrs by immunoblot method. Format: functional. The following applies: PANC-1, 24 h. The essentials:
(§1)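 Cells were seeded at 1.5 × 10⁶ per 10-cm dish, grown 24 h, then exposed to 50 µM or 0.1% DMSO for 24 h. Lysates in Tris pH 7.6/MgCl2/NaCl/NP40/DTT buffer went through a GST-Raf-RBD pull-down, followed by immunoblots with pan-Ras or isoform-specific antibodies. Bands were detected by ECL and quantified by densitometry. Inhibition was calculated as control active-Ras % minus treated active-Ras % (mean ± SD).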
In general terms: In western blotting, separated proteins are transferred to a membrane and probed.

In series [2] the test system is PANC-1. The experiment in a line: Cytotoxicity against human PANC1 cells after 5 to 7 days. Format: functional, cell-based. The essentials:
(§2)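 U87 or Panc-1 cells were seeded at 5000 per well in DMEM/10% FCS and grown 24 h. Cells were then exposed to 6.25-100 µM in medium with 0.1% DMSO, or to vehicle. After 5-7 days cells were counted directly and IC50 was read from growth curves (2 independent experiments, n = 8, mean ± SD).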

A short description of series [3]: Effect on Ras signaling in human U87 cells assessed as inhibition of NRas-GTP level at 50 uM after 24 hrs by immunoblot method. In kind it is functional, cell-based. The following applies: U-87MG ATCC. The essentials:
as §1

For series [4], the system named is PANC-1. The experiment in a line: Effect on Ras signaling in human PANC1 cells assessed as inhibition of total Ras-GTP level at 50 uM after 24 hrs by immunoblot method. Format: functional. To be noted: PANC-1, 24 h. The essentials: as §1
The nature of series [5]: Effect on Ras signaling in human U87 cells assessed as inhibition of KRas-GTP level at 50 uM after 24 hrs by immunoblot method. The following applies: U-87MG ATCC. In kind it is functional, cell-based. The essentials:
as §1

A short description of series [6]: Cytotoxicity against human U87 cells after 5 to 7 days. In kind it is functional, cell-based, U-87MG ATCC. The following applies: U-87 MG. The essentials: as §2
Series [7] in a line: Effect on Ras signaling in human U87 cells assessed as inhibition of total Ras-GTP level at 50 uM after 24 hrs by immunoblot method. In kind it is functional, cell-based. The following applies: U-87MG ATCC. The essentials: as §1
Series [8] has as its system PANC-1. The experiment in a line: Effect on Ras signaling in human PANC1 cells assessed as inhibition of NRas-GTP level at 50 uM after 24 hrs by immunoblot method. In kind it is functional. To be noted: PANC-1, 24 h. The essentials: as §1
Series [9] in a line: Effect on Ras signaling in human U87 cells assessed as inhibition of HRas-GTP level at 50 uM after 24 hrs by immunoblot method. Format: functional, cell-based. The following applies: U-87MG ATCC. The essentials:
as §1

The nature of series [10]: AUC (0 to infinity) in Sprague-Dawley rat at 40 mg/kg, po. Format: ADME, organism-based. On the set-up: time infinity, dose 40 mg/kg, route oral. To be noted: plasma.
Series [11] in a line: Cmax in Sprague-Dawley rat at 40 mg/kg, po. Format: ADME, organism-based. Details: dose 40 mg/kg, route oral. To be noted: in vivo.
The nature of series [12]: Elimination half life in Sprague-Dawley rat at 40 mg/kg, po. In kind it is ADME, organism-based. Details: dose 40 mg/kg, route oral. To be noted: in vivo.
Series [13] is described as follows: Antitumor activity against human U87 cells xenografted CD1-Nu mouse at 100 mg/kg, po twice daily assessed as inhibition of tumor growth after 4 days. Format: functional, U-87MG ATCC. To be noted: U-87 MG, 96 h. The essentials: (§3)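 Nude mice under ketamine/xylazine received 5 × 10⁵ U87 cells into the striatum (1 µL/min for 5 min). Gd-DTPA contrast MRI on day 4 confirmed tumors and mice were grouped by size. From day 5 they received 100 mg/kg orally twice a day in corn oil, or vehicle. Tumor volumes were read from T1-weighted follow-up MRI. Normalized growth was taken as (follow-up volume − initial volume)/initial volume (n = 7, Mann-Whitney).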
A general note: A xenograft is tissue or cells of one species grown in another, often human tumour cells in immunodeficient mice.

Series [14] relates to PANC-1. The experiment in a line: Antitumor activity against human PANC1 cells xenografted CD1-Nu mouse at 100 mg/kg, po daily assessed as decrease in tumor weight after 18 days.
Series [15] in a line: Effect on Ras signaling in human U87 cells assessed as decrease in phospho-ERK level at 50 uM after 24 hrs by immunoblot method. The following applies: U-87MG ATCC. In kind it is functional, cell-based. The essentials:
(§4)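 Cells were seeded at 1.5 × 10⁶ per 10-cm dish, grown overnight in 10% FCS, then treated with 50 µM or 0.1% DMSO for 24 h. Lysates in Tris pH 7.6/MgCl2/NaCl/NP40/DTT buffer were immunoblotted for phospho-ERK1/2 and phospho-Akt, with β-tubulin as loading reference. Detection was by ECL.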

A short description of series [16]: Cmax in Sprague-Dawley rat at 100 mg/kg, po. In kind it is ADME, organism-based. Details: dose 100 mg/kg, route oral. The following applies: in vivo. The essentials: (§5)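 Male Sprague-Dawley rats (275-285 g) given a single oral dose of 100 mg/kg in corn oil. Arterial blood was taken under anesthesia at 10-330 min (4 animals per time point). Plasma was protein-precipitated with acetonitrile, propranolol served as internal standard, and samples were run on isocratic C18 LC-MS/MS (calibration 1-2500 ng/mL). Parameters came from a noncompartmental fit of the mean concentration-time data.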

The nature of series [17]: Antitumor activity against human U87 cells xenografted CD1-Nu mouse at 100 mg/kg, po twice daily assessed as inhibition of tumor growth after 9 days. Format: functional, U-87MG ATCC. To be noted: U-87 MG, 216 h. The essentials: as §3
The test system of series [18] is PANC-1. Description: Effect on Ras signaling in human PANC1 cells assessed as decrease in phospho-ERK level at 50 uM after 24 hrs by immunoblot method. Format: functional, cell-based. The essentials:
as §4

A further series concerns U-87MG ATCC. The experiment in a line: Antitumor activity against human U87 cells xenografted CD1-Nu mouse at 100 mg/kg, po twice daily assessed as increase tumor volume after 9 days. In kind it is functional, organism-based. On the set-up: dose 100 mg/kg. The essentials: as §3
A short description of series [19]: Effect on Ras signaling in human U87 cells assessed as decrease in phospho-AKT level at 50 uM after 24 hrs by immunoblot method. In kind it is functional, cell-based. The following applies: U-87MG ATCC. The essentials:
as §4

Series [20] can be described thus: Elimination half life in Sprague-Dawley rat at 100 mg/kg, po. In kind it is ADME, organism-based. Details: dose 100 mg/kg, route oral. To be noted: in vivo. The essentials: as §5
Series [21] deals with PANC-1. The experiment in a line: Effect on Ras signaling in human PANC1 cells assessed as decrease in phospho-AKT level at 50 uM after 24 hrs by immunoblot method. Format: functional, cell-based. The essentials: as §4
Series [22] can be described thus: AUC (0 to infinity) in Sprague-Dawley rat at 100 mg/kg, po. Format: ADME, organism-based. Details: time infinity, dose 100 mg/kg, route oral. To be noted: plasma. The essentials:
as §5

Take `COCOC(=O)c1ccccc1SC/C=C(\C)CC/C=C(\C)CCC=C(C)C`: the inhibition at 50 µM amounted to 19.9% in the series on PANC-1 [1] and 2.6% with PANC-1 [4]. Besides, the IC50 with PANC-1 [2] came out at 12 µM; in series [6], 10 µM. For the same compound, the inhibition came to 5.1% in series [3] and 4.8% in [5].

Take `COC(=O)c1ccccc1SC/C=C(\C)CC/C=C(\C)CCC=C(C)C`: the results for the inhibition at 50 µM in the series with PANC-1 [1] and in the series on PANC-1 [4] were 11.9% and 5.3%, respectively. Further, the figures for the IC50 (with PANC-1 [2]; in [6]) were 30 µM and 10 µM, respectively. Further, the inhibition amounted to 18.7% in series [3] and 23.8% in series [5].

As for `CC(C)=CCC/C(C)=C/CC/C(C)=C/CSc1ccccc1C(=O)OCc1ccccc1`, the IC50 in the series on PANC-1 [2] is 95 µM; in [6] it was 30 µM.

`CNC(=O)c1ccccc1SC/C=C(\C)CC/C=C(\C)CCC=C(C)C`: the results for the inhibition at 50 µM in the series on PANC-1 [1], in the series with PANC-1 [4] and with PANC-1 [8] were 52%, 39.7% and 18.8%, respectively. The IC50 in the series with PANC-1 [2] was 10 µM; in [6], 18 µM. Further, the inhibition in series [3] turned out to be 22.5%; in [5], 32.6%; in [7] it was 34.7%.

Turning to `CC(C)=CCC/C(C)=C/CC/C(C)=C/CSc1ccccc1C(=O)N(C)C`, the inhibition at 50 µM was 48% in the series with PANC-1 [1], 38.6% with PANC-1 [4] and 13.6% in the series on PANC-1 [8]. Besides, the IC50 in the series with PANC-1 [2] turned out to be 22 µM; in series [6], 20 µM. Besides, the inhibition in series [3] is 41%; in [9], 14%; in series [5], 28%; in series [7] it was 45.4%.

`CC(C)=CCC/C(C)=C/CC/C(C)=C/CSc1ccccc1C(=O)O` [SALIRASIB]: in series [10], the AUC(0-inf) is 6.21 µg·h/mL. Further, the figures for the IC50 (with PANC-1 [2]; in [6]) were 35 µM and 50 µM, respectively. In [11], this compound displayed a Cmax of 2.16 µg/mL. Further, the half-life in series [12] was 2.36 h.

In the case of `CC(C)=CCC/C(C)=C/CC/C(C)=C/CSc1ccccc1C(=O)OC(C)C`, the IC50 in the series on PANC-1 [2] came to 70 µM; in series [6], 52 µM.

`CC(C)=CCC/C(C)=C/CC/C(C)=C/CSc1ccccc1C(N)=O`: the inhibition in vivo at 100 mg/kg was determined as 80% in series [13] and 50% in series [17]. Also, the outcome (in the series on PANC-1 [14]; in [15]; in the series with U-87MG ATCC; in [19]) was Active. In series [16], this compound returned a Cmax of 0.371 µg/mL. For the same compound, the inhibition at 50 µM came out at 56% in the series with PANC-1 [1], 37.4% in the series with PANC-1 [4] and 8.6% in the series with PANC-1 [8]. Also, the outcome with PANC-1 [18] and in the series on PANC-1 [21] was inactive. Also, the IC50 came out at 20 µM in the series with PANC-1 [2] and 10 µM in series [6]. Also, the results for the inhibition in [3], in series [5] and in series [7] were 37.3%, 50.8% and 33%, respectively. The compound also gave a half-life in series [20] of 5.23 h. In addition, the AUC(0-inf) in [22] was 1.81 µg·h/mL.
